Key:
Assay type in all cases: functional
[1] = test system: NCI-H522; assay: Cytotoxicity against human NCI-H522 cells assessed as cell growth at 100 nM after 48 hrs by sulforhodamine B assay; conditions: NCI-H522, 48 h, read-out: Activity
[2] = test system: Malme-3M; assay: Cytotoxicity against human MALME-3M cells assessed as cell growth at 100 nM after 48 hrs by sulforhodamine B assay; conditions: read-out: Activity
[3] = test system: UACC-257; assay: Cytotoxicity against human UACC257 cells assessed as cell growth at 100 nM after 48 hrs by sulforhodamine B assay; conditions: UACC-257, 48 h, read-out: Activity
[4] = test system: MDA-MB-231; assay: Cytotoxicity against human MDA-MB-231 cells assessed as cell growth at 100 nM after 48 hrs by sulforhodamine B assay; conditions: MDA-MB-231, 48 h, read-out: Activity
[5] = test system: HOP-62; assay: Cytotoxicity against human HOP62 cells assessed as cell growth at 1 uM after 48 hrs by sulforhodamine B assay; conditions: HOP-62, 48 h, read-out: Activity
[6] = test system: ACHN; assay: Cytotoxicity against human ACHN cells assessed as cell growth at 10 uM; conditions: read-out: Activity
Method in brief: (§1)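 Single-dose NCI-60 screen at 10 µM. Cells were grown in RPMI 1640 with 5% FBS and 2 mM L-glutamine, then treated for 48 h at 37 °C. Protein was measured by SRB staining with absorbance at 515 nm. Percentage growth was recorded, and inhibition percentage was calculated as 100 minus growth percentage.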

[7] = test system: K562; assay: Cytotoxicity against human K562 cells assessed as cell growth at 0.001 uM after 48 hrs by sulforhodamine B assay; conditions: K562, 48 h, read-out: Activity
[8] = test system: SF-295; assay: Cytotoxicity against human SF295 cells assessed as cell growth at 1 uM after 48 hrs by sulforhodamine B assay; conditions: SF-295, 48 h, read-out: Activity
[9] = test system: LOX IMVI; assay: Cytotoxicity against human LOXIMVI cells assessed as cell growth at 1 uM after 48 hrs by sulforhodamine B assay; conditions: read-out: Activity
[10] = test system: SK-MEL-2; assay: Cytotoxicity against human SK-MEL-2 cells assessed as cell growth at 1 uM after 48 hrs by sulforhodamine B assay; conditions: SK-MEL-2, 48 h, read-out: Activity
[11] = test system: COLO 205; assay: Cytotoxicity against human COLO205 cells assessed as cell growth at 0.01 uM after 48 hrs by sulforhodamine B assay; conditions: COLO 205, 48 h, read-out: Activity
Method in brief: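 NCI-60 five-dose screen. Cells were grown in RPMI 1640 with 5% FBS and 2 mM L-glutamine, plated at 5000–40,000 cells/well and preincubated for 24 h. Time-zero plates were TCA-fixed. DMSO-solubilized drug was added at five concentrations (10-fold or ½-log serial dilutions) for 48 h at 37 °C, 5% CO2. Cells were TCA-fixed, stained with 0.4% SRB and read at 515 nm. Percent growth used time-zero, control and test absorbances.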

[12] = test system: SK-MEL-28; assay: Cytotoxicity against human SK-MEL-28 cells assessed as cell growth at 0.01 uM after 48 hrs by sulforhodamine B assay; conditions: SK-MEL-28, 48 h, read-out: Activity
[13] = test system: SN12C; assay: Cytotoxicity against human SN12C cells assessed as cell growth at 0.001 uM after 48 hrs by sulforhodamine B assay; conditions: read-out: Activity
[14] = Growth inhibition of human […] cells after 48 hrs by sulforhodamine B assay; conditions: for CC50: read-out: LC50 (the source's name)
Method in brief: (§2)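 NCI 60-cell screen, five-dose mode. Cells grown in RPMI 1640 with 5% FBS and 2 mM L-glutamine and plated at 5000-40,000 cells/well according to doubling time. After 24 h preincubation, a Tz plate was TCA-fixed. Five concentrations (10-fold or 1/2 log dilutions) were applied for 48 h at 37 °C. SRB staining read at 515 nm. IC50 taken from [(Ti-Tz)/(C-Tz)]×100 = 50.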

[15] = test system: NCI-H522; assay: Growth inhibition of human NCI-H522 cells after 48 hrs by sulforhodamine B assay; conditions: NCI-H522, 48 h; for CC50: read-out: LC50 (the source's name); method in brief: as §2
[16] = test system: HCT-15; assay: Growth inhibition of human HCT15 cells after 48 hrs by sulforhodamine B assay; conditions: HCT-15, 48 h; for CC50: read-out: LC50 (the source's name); method in brief: as §2
[17] = test system: HT-29; assay: Growth inhibition of human HT-29 cells after 48 hrs by sulforhodamine B assay; conditions: HT-29, 48 h; for CC50: read-out: LC50 (the source's name); method in brief: as §2
[18] = test system: U-251; assay: Growth inhibition of human U251 cells after 48 hrs by sulforhodamine B assay; conditions: U-251, 48 h; for CC50: read-out: LC50 (the source's name); method in brief: as §2
[19] = test system: Malme-3M; assay: Growth inhibition of human MALME-3M cells after 48 hrs by sulforhodamine B assay; conditions: for CC50: read-out: LC50 (the source's name); method in brief: as §2
[20] = test system: OVCAR-4; assay: Growth inhibition of human OVCAR4 cells after 48 hrs by sulforhodamine B assay; conditions: OVCAR-4, 48 h; for CC50: read-out: LC50 (the source's name); method in brief: as §2
[21] = test system: ACHN; assay: Growth inhibition of human ACHN cells after 48 hrs by sulforhodamine B assay
Method in brief: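 NCI five-dose SRB assay in RPMI 1640 with 5% FBS and 2 mM L-glutamine. Cells were preincubated 24 h, then exposed 48 h at 37 °C to five concentrations (10-fold or half-log serial dilutions from DMSO stocks). TCA fixation, SRB staining, and absorbance at 515 nm followed. IC50 was taken where [(Ti−Tz)/(C−Tz)]×100 = 50, with Tz as time-zero cell density.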

[22] = test system: HOP-62; assay: Cytotoxicity against human HOP62 cells assessed as cell growth at 10 uM; conditions: read-out: Activity; method in brief: as §1
[23] = Cytotoxicity against human Hs 578T cells assessed as cell growth at 1 uM after 48 hrs by sulforhodamine B assay; conditions: read-out: Activity
[24] = test system: T47D; assay: Cytotoxicity against human T47D cells assessed as cell growth at 1 uM after 48 hrs by sulforhodamine B assay; conditions: read-out: Activity
[25] = test system: SF-268; assay: Cytotoxicity against human SF268 cells assessed as cell growth at 10 uM; conditions: read-out: Activity
Method in brief: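 NCI-60 screen: cells grown in RPMI 1640 with 5% FBS and 2 mM L-glutamine, plated at 5000–40,000 cells/well according to doubling time, and preincubated 24 h at 37 °C, 5% CO2. The single 10 µM dose (DMSO stock) was added, then incubated 48 h. Cells were TCA-fixed and stained with 0.4% SRB, read at 515 nm, and growth % calculated against time-zero and control plates.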

[26] = test system: LOX IMVI; assay: Cytotoxicity against human LOXIMVI cells assessed as cell growth at 10 uM after 48 hrs by sulforhodamine B assay; conditions: read-out: Activity
[27] = test system: OVCAR-4; assay: Cytotoxicity against human OVCAR4 cells assessed as cell growth at 10 uM after 48 hrs by sulforhodamine B assay; conditions: OVCAR-4, 48 h, read-out: Activity
[28] = test system: SK-OV-3; assay: Cytotoxicity against human SKOV3 cells assessed as cell growth at 10 uM after 48 hrs by sulforhodamine B assay; conditions: SK-OV-3, 48 h, read-out: Activity

## Cc1cc(O)cc(-c2nn(CC#N)cc2-c2ccnc(-c3ccc(N(C)C)cc3)c2)c1
[1]
  growth at 0.1 µM: 75%
[2]
  growth at 0.1 µM: 94%
[3]
  growth at 0.1 µM: 83%
[4]
  growth at 0.1 µM: 84%
[5]
  growth at 1 µM: 13%
[6]
  growth at 10 µM: 31.2%
[7]
  growth at 0.001 µM: 100%
[8]
  growth at 1 µM: -5%
[9]
  growth at 1 µM: 29%
[10]
  growth at 1 µM: 11%
[11]
  growth at 0.01 µM: 95%
[12]
  growth at 0.01 µM: 94%
[13]
  growth at 0.001 µM: 97%
[14]
  GI50: 3.71 µM
  TGI: 22.2 µM
  CC50: > 100 µM
[15]
  GI50: 1.93 µM
  TGI: 7.14 µM
  CC50: 68.1 µM
[16]
  GI50: 3.36 µM
  TGI: 18.2 µM
  CC50: > 100 µM
[17]
  GI50: 4.65 µM
  TGI: 20.8 µM
  CC50: 93.9 µM
[18]
  GI50: 3.14 µM
  TGI: 12.9 µM
  CC50: 61.3 µM
[19]
  GI50: 4.56 µM
  TGI: 39.2 µM
  CC50: > 100 µM
[20]
  GI50: 4.85 µM
  TGI: > 100 µM
  CC50: > 100 µM
[21]
  GI50: 3.73 µM
  LC50 (concentration giving 50% net cell kill): > 100 µM
  TGI: 23.7 µM
[22]
  growth at 10 µM: 36.5%
[23]
  growth at 1 µM: -15%
[24]
  growth at 1 µM: 5%
[25]
  growth at 10 µM: 59.5%
[26]
  growth at 10 µM: -87%
[27]
  growth at 10 µM: 9%
[28]
  growth at 10 µM: -38%

## Cc1cc(O)cc(-c2nn(CC#N)cc2-c2ccnc(-c3ccc(Oc4ccccc4)cc3)c2)c1
[1]
  growth at 0.1 µM: 87%
[2]
  growth at 0.1 µM: 93%
[3]
  growth at 0.1 µM: 84%
[4]
  growth at 0.1 µM: 85%
[5]
  growth at 1 µM: 60%
[6]
  growth at 10 µM: 37.6%
[7]
  growth at 0.001 µM: 63%
[8]
  growth at 1 µM: 30%
[9]
  growth at 1 µM: -91%
[10]
  growth at 1 µM: 6%
[11]
  growth at 0.01 µM: 99%
[12]
  growth at 0.01 µM: 94%
[13]
  growth at 0.001 µM: 94%
[14]
  GI50: 2.25 µM
  TGI: 6.52 µM
  CC50: > 100 µM
[15]
  GI50: 2.72 µM
  TGI: 10.4 µM
  CC50: 35.1 µM
[16]
  GI50: 2.14 µM
  TGI: 5.38 µM
  CC50: 26.1 µM
[17]
  GI50: 1.83 µM
  TGI: 3.84 µM
  CC50: 8.06 µM
[18]
  GI50: 1.61 µM
  TGI: 2.99 µM
  CC50: 5.56 µM
[19]
  GI50: 1.81 µM
  TGI: 3.58 µM
  CC50: 7.12 µM
[20]
  GI50: 4.56 µM
  TGI: 16 µM
  CC50: 48.6 µM
[21]
  GI50: 2.84 µM
  LC50 (concentration giving 50% net cell kill): 33.8 µM
  TGI: 9.14 µM
[22]
  growth at 10 µM: 99.3%
[23]
  growth at 1 µM: -23%
[24]
  growth at 1 µM: -26%
[25]
  growth at 10 µM: 71.8%
[26]
  growth at 10 µM: -86%
[27]
  growth at 10 µM: -83%
[28]
  growth at 10 µM: -99%

Reference: ChEMBL document CHEMBL1165950, “Design and synthesis of new potent anticancer pyrazoles with high FLT3 kinase inhibitory selectivity” (Bioorg Med Chem, 2010)
